“Also recorded” adds a separate entry of the source.
What was measured:
[1] = Complexation kinetics with Cu; type: physicochemical; conditions: ligand 1 mM, Cu(II) 7 μM, AAIII 14 μM, 0.15 M NH4OAc pH 5.0, room temperature, 1 h
Summary of the method: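 Cu(II)–Arsenazo III reagent made in metal-free 0.15 M NH4OAc, pH 5.0 (14 μM AAIII, 7 μM Cu(II)), kept in the dark and stirred 2 h to equilibrate. Instrument zeroed against AAIII alone. Test compound was added from a 1 mM solution into the Cu(II)–AAIII cells at room temperature. A610 was read every 30 s for 1 h and compared with Cu(II)–AAIII alone.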

[2] = Biodistribution of 64Cu-labeled BFCs in female SCID mice; type: in vivo; conditions: for radioactivity in blood (%ID/g): 24 h post-injection; for decrease of %ID/g in kidney by 24 h: by 24 h relative to 1 h
Summary of the method: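 Female SCID mice, n = 4/group, received 64Cu-labeled chelator (0.74 MBq in 100 μL saline) by tail-vein injection; labeling was done in 0.1 M NH4OAc, pH 5.5. At 1, 4 and 24 h, mice were anesthetized with 1-2% isoflurane and killed by cervical dislocation. Blood, lung, liver, spleen, pancreas, kidney, muscle and bone were weighed and gamma-counted. %ID/g was decay-corrected and normalized to tissue weight.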

[3] = cited from earlier work
[4] = In vitro rat serum stability of 64Cu-labeled chelators; type: in vitro ADME; conditions: 37 °C, 48 h incubation, TLC
Summary of the method: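 Chelator was labeled with 64Cu in 0.1 M NH4OAc, pH ~5.5. Labeled complex (10 μL, ~3.7 MBq) was added to 90 μL rat serum at 37 °C. Aliquots taken at 1, 2, 4, 24 and 48 h were run on C-18 TLC in 10% NH4OAc:MeOH (3:7), and percent 64Cu still bound was determined.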

Structure (SMILES) | complexation kinetics with Cu(II) [1] | radioactivity in blood (%ID/g) [2] | decrease of %ID/g in kidney by 24 h [2] | stability of 64Cu complex in rat serum [3] | percentage of intact 64Cu complex in rat serum [4]
O=C(O)CNC(Cc1ccc([N+](=O)[O-])cc1)CN1CCN(CC(=O)O)CCN(CC(=O)O)CC1 (stereo not shown) [C-NE3TA, 4-carboxymethyl-7-[2-(carboxymethyl-amino)-3-(4-nitro-phenyl)-propyl]-[1,4,7]triazonan-1-yl-acetic acid] | formed complexes with Cu(II) almost immediately; also recorded: rapidly formed complexes with Cu(II) | 0.18 ± 0.06 %ID/g | 60% |  | 
O=C(O)CN1CCN(CCN(CC(=O)O)Cc2ccc([N+](=O)[O-])cc2)CCN(CC(=O)O)CC1 [N-NE3TA, 4-carboxymethyl-7-[2-[carboxymethyl-(4-nitro-benzyl)-amino]-ethyl]-[1,4,7]triazonan-1-yl-acetic acid] | formed complexes with Cu(II) almost immediately; also recorded: rapidly formed complexes with Cu(II) | 0.13 ± 0.06 %ID/g | 60% |  | 
O=C(O)CNCCN1CCN(CC(=O)O)CCN(CC(=O)O)CC1 [NE3TA] |  |  |  | high stability | 
Nc1ccc(CC2CN(CC(=O)O)CCN(CC(=O)O)CCN(CC(=O)O)CCN2CC(=O)O)cc1 (stereo not shown) [p-NH2-Bn-DOTA, 2-(4-aminobenzyl)-1,4,7,10-tetraazacyclododecane-1,4,7,10-tetraacetic acid, reference compound] |  | 0.47 ± 0.17 %ID/g |  |  | 93.9%
Nc1ccc(C[C@H]2CN(CC(=O)O)CCN(CC(=O)O)CCN2CC(=O)O)cc1 [p-NH2-Bn-NOTA, S-2-(4-aminobenzyl)-1,4,7-triazacyclononane-1,4,7-triacetic acid] |  |  |  |  | 97.9%

Reference: PMC3470735 (Nuclear medicine and biology, 2012)
